Assay results: ChEMBL document CHEMBL3994612, “Novel 4-(4-substituted amidobenzyl)furan-2(5H)-one derivatives as topoisomerase I inhibitors” (Eur J Med Chem, 2017)
Activity calls are given as the source filed them. No cut-off for these calls is given here.

How the values were obtained:
[1] = molecular target: T1, DNA topoisomerase 1 (Homo sapiens) (UniProt P11387); test: Inhibition of recombinant human topoisomerase-1 assessed as reduction in relaxation of supercoiled pBR322 DNA substrate at 100 uM after 30 mins by ethidium bromide staining based agarose gel electrophoresis relative to control
T1 sequence (whole entry): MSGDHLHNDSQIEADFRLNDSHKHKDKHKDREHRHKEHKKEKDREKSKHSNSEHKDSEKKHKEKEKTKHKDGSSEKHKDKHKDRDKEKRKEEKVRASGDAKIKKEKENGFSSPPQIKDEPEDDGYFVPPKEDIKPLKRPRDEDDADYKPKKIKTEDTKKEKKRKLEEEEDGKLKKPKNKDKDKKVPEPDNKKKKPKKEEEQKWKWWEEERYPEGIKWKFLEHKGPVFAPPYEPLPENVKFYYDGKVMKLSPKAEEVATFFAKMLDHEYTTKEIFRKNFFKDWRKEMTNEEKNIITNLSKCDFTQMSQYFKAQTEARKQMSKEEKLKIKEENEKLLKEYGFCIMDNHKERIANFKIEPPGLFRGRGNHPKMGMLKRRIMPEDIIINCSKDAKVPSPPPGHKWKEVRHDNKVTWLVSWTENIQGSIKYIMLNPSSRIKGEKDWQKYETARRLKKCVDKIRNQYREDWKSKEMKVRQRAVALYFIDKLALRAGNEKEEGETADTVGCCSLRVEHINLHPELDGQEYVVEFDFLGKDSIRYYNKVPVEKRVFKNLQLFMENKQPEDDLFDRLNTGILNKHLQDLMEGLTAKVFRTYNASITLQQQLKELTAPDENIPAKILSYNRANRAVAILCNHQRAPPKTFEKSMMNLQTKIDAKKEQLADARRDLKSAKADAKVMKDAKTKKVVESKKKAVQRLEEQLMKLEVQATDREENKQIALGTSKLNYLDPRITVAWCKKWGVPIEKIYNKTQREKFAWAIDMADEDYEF
Method in brief: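 pBR322 DNA (0.1 µg) and recombinant human Topo I (0.2 units) incubated ± compound 30 min at 37 °C in supplier's Topo I buffer; compounds from DMSO stocks. Stopped with bromophenol blue/xylene cyanol/glycerol dye. Read-out: 1% agarose in 1× TAE, 100 V for 30 min, EB stain (0.5 µg/mL). Percent inhibition from gray-scale band analysis; camptothecin positive control.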

HeLa = test: Cytotoxicity against human HeLa cells assessed as reduction in cell viability after 48 hrs by MTT assay; format: functional, cell-based
Method in brief: (§1)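 MCF-7, HeLa and A549 cells seeded at 3.5 × 10^3 per well in medium with 10% FBS and left overnight. Medium then replaced with fresh medium holding a range of compound concentrations for 48 h. MTT (5 mg/mL) added, 4 h at 37 °C. Formazan dissolved in DMSO, absorbance read at 570 nm. Triplicate wells per dose; IC50 derived.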

MCF7 = test: Cytotoxicity against human MCF7 cells assessed as reduction in cell viability after 48 hrs by MTT assay; format: functional, cell-based; conditions: MCF7, 48 h; method in brief: as §1
A549 = test: Cytotoxicity against human A549 cells assessed as reduction in cell viability after 48 hrs by MTT assay; format: functional, cell-based; conditions: A549, 48 h; method in brief: as §1
[2] = molecular target: T1, DNA topoisomerase 1 (Homo sapiens); test: Inhibition of recombinant human topoisomerase-1 assessed as DNA insertion by measuring drug-DNA-enzyme ternary complex formation up to 100 uM using supercoiled pBR322 DNA substrate after 30 mins by ethidium bromide staining based agarose gel electrophoresis
Method in brief: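 Supercoiled pBR322 DNA (0.1 µg) in Topo I buffer (50 mM Tris-HCl pH 7.5, 10 mM MgCl2, 50 mM KCl, 0.1 mM EDTA, 0.5 mM DTT, BSA) pre-incubated with compound 10 min at 25 °C. Excess Topo I (4 units) then added, 30 min at 37 °C. Read-out: 1% agarose/TAE electrophoresis, EB staining, UV imaging. Ethidium bromide positive control; camptothecin negative control.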

[3] = molecular target: T1, DNA topoisomerase 1 (Homo sapiens); test: Inhibition of recombinant human topoisomerase-1 assessed as interference in DNA binding to enzyme by measuring reduction in enzyme-DNA complex using supercoiled pBR322 DNA substrate preincubated for 20 mins followed by substrate addition measured after 3 mins by electrophoretic mobility shift assay
[4] = molecular target: T1, DNA topoisomerase 1 (Homo sapiens); test: Poison activity at recombinant human topoisomerase-1 assessed as stabilization of DNA-enzyme cleavage complex by measuring increase in linear DNA using supercoiled pBR322 DNA substrate after 30 mins by ethidium bromide staining based agarose gel electrophoresis
[5] = molecular target: T1, DNA topoisomerase 1 (Homo sapiens); test: Inhibition of recombinant human topoisomerase-1 assessed as DNA insertion by measuring drug-DNA-enzyme ternary complex formation up to 25 uM using supercoiled pBR322 DNA substrate after 30 mins by ethidium bromide staining based agarose gel electrophoresis
Method in brief: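 Supercoiled pBR322 DNA (0.1 µg) preincubated with compound 10 min at 25 °C, then excess Topo I (4 units) added, 30 min at 37 °C in 20 µL Tris-HCl pH 7.5 buffer with MgCl2, KCl, EDTA, DTT, BSA. Run on 1% agarose in TAE 40 min, EB post-stained, UV-imaged. Unwinding read as supercoiled retained versus relaxed.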

SMILES | inhibition [1] | IC50 (HeLa) | IC50 (MCF7) | IC50 (A549) | inhibition [2] | inhibition [3] | Activity [4] | inhibition [5]
O=C(/C=C/c1ccc(F)cc1)Nc1ccc(CC2=CC(=O)OC2)cc1 | 12.1% | > 50 µM | 47.9 µM | 41.8 µM | – | – | – | –
C=C1OC(=O)C=C1Cc1ccc(NC(=O)Cc2ccc(Cl)cc2)cc1 | 30.3% | 35.5 µM | 37.4 µM | 37.6 µM | inactive | – | – | –
C=C1OC(=O)C=C1Cc1ccc(NC(=O)c2ccccc2)cc1 | 28.7% | 48.3 µM | > 50 µM | 49.8 µM | inactive | – | – | –
C=C1OC(=O)C=C1Cc1ccc(NC(=O)/C=C/c2cccc(F)c2)cc1 | 34.5% | 30.2 µM | 39 µM | 35.2 µM | inactive | – | – | –
C=C1OC(=O)C=C1Cc1ccc(NC(=O)/C=C/c2ccc(F)cc2)cc1 | 94% | 2.77 µM | 4.43 µM | 3.46 µM | inactive | Dose-dependent effect | Dose-dependent effect | –
CC[C@@]1(O)C(=O)OCc2c1cc1n(c2=O)Cc2cc3ccccc3nc2-1 [CAMPTOTHECIN] | – | 60 µM | 71.3 µM | 0.24 µM | – | – | – | –
C=C1OC(=O)C=C1Cc1ccc(NC(=O)Cc2ccccc2F)cc1 | 32.8% | 40.5 µM | 48.3 µM | 32 µM | inactive | – | – | –
CC[n+]1c(-c2ccccc2)c2cc(N)ccc2c2ccc(N)cc21 | – | – | – | – | – | – | – | Active
C=C1OC(=O)C=C1Cc1ccc(NC(=O)Cc2ccccc2Cl)cc1 | 21.3% | 42.6 µM | 40.9 µM | 48.8 µM | inactive | – | – | –
O=C(Cc1ccccc1C(F)(F)F)Nc1ccc(CC2=CC(=O)OC2)cc1 | 20.3% | 44.6 µM | 43.8 µM | 48.9 µM | – | – | – | –
O=C(Cc1cccc(C(F)(F)F)c1)Nc1ccc(CC2=CC(=O)OC2)cc1 | 12.3% | 44 µM | 40.1 µM | > 50 µM | – | – | – | –
C=C1OC(=O)C=C1Cc1ccc(NC(=O)Cc2ccccc2)cc1 | 28.5% | > 50 µM | > 50 µM | 39 µM | inactive | – | – | –
O=C(/C=C/c1ccccc1F)Nc1ccc(CC2=CC(=O)OC2)cc1 | 11.7% | 45.8 µM | > 50 µM | 40 µM | – | – | – | –
O=C(Cc1ccc(C(F)(F)F)cc1)Nc1ccc(CC2=CC(=O)OC2)cc1 | 11% | 48.8 µM | 46.4 µM | 45.8 µM | – | – | – | –
Cc1ccc(CC(=O)Nc2ccc(CC3=CC(=O)OC3)cc2)cc1 | 19.4% | > 50 µM | 49.2 µM | 41.4 µM | – | – | – | –
C=C1OC(=O)C=C1Cc1ccc(NC(=O)Cc2cccc(Cl)c2)cc1 | 22.5% | 45.8 µM | 42.9 µM | 41 µM | inactive | – | – | –
C=C1OC(=O)C=C1Cc1ccc(NC(=O)Cc2ccc(C(F)(F)F)cc2)cc1 | 34.9% | 39.7 µM | 39.8 µM | 42.9 µM | inactive | – | – | –
C=C1OC(=O)C=C1Cc1ccc(NC(=O)Cc2ccc(C)cc2)cc1 | 47.9% | 7.12 µM | 3.94 µM | 7.79 µM | inactive | – | – | –
C=C1OC(=O)C=C1Cc1ccc(NC(=O)Cc2ccccc2C(F)(F)F)cc1 | 32.3% | 37.5 µM | 48.7 µM | 37.5 µM | inactive | – | – | –
C=C1OC(=O)C=C1Cc1ccc(NC(=O)Cc2ccc(F)cc2)cc1 | 43.3% | 16.2 µM | 16 µM | 22.8 µM | inactive | – | – | –
C=C1OC(=O)C=C1Cc1ccc(NC(=O)/C=C/c2ccccc2F)cc1 | 44.6% | 6.93 µM | 13.8 µM | 7.41 µM | inactive | – | – | –
C=C1OC(=O)C=C1Cc1ccc(NC(=O)/C=C/c2ccccc2)cc1 | 48.6% | 7.34 µM | 9.49 µM | 14.8 µM | inactive | – | – | –
O=C(/C=C/c1cccc(F)c1)Nc1ccc(CC2=CC(=O)OC2)cc1 | 13.1% | 49 µM | 39 µM | > 50 µM | – | – | – | –
C=C1OC(=O)C=C1Cc1ccc(NC(=O)Cc2cccc(C(F)(F)F)c2)cc1 | 41.9% | 8.63 µM | 6.15 µM | 6.69 µM | inactive | – | – | –
